In ChEMBL document CHEMBL1137287, “Peptidyl-urea based inhibitors of soluble epoxide hydrolases” (Bioorg Med Chem Lett, 2006):
pIC50, pKi: −log10 of the molar value.

How the values were obtained:
[1] = Plasma concentration in dog at 0.3 mg/kg, po after 60 min; format: ADME, organism-based, Canis lupus familiaris; design: dose 0.3 mg/kg, route oral
How it was run: (§1)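 Dogs given oral dose of 0.3 mg/kg per inhibitor, three different inhibitors per dog per experiment, formulated at 6 mg/mL in triglycerides (tristearate, 6 mL). AUC estimated from plasma concentration (nM) versus time (min) plot.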

[2] = Solubility in sodium phosphate buffer at pH 7.4; format: physicochemical
How it was run: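 Solubility measured in sodium phosphate buffer, 100 mM, pH 7.4, following a previously described procedure.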

[3] = Plasma concentration in dog at 0.3 mg/kg, po after 15 min; format: ADME, organism-based, Canis lupus familiaris; design: dose 0.3 mg/kg, route oral; how it was run: as §1
[4] = molecular target: T1, Bifunctional epoxide hydrolase 2 (Homo sapiens, UniProt P34913); test: Inhibition of human recombinant soluble Epoxide hydrolase
T1 sequence (P34913 whole entry): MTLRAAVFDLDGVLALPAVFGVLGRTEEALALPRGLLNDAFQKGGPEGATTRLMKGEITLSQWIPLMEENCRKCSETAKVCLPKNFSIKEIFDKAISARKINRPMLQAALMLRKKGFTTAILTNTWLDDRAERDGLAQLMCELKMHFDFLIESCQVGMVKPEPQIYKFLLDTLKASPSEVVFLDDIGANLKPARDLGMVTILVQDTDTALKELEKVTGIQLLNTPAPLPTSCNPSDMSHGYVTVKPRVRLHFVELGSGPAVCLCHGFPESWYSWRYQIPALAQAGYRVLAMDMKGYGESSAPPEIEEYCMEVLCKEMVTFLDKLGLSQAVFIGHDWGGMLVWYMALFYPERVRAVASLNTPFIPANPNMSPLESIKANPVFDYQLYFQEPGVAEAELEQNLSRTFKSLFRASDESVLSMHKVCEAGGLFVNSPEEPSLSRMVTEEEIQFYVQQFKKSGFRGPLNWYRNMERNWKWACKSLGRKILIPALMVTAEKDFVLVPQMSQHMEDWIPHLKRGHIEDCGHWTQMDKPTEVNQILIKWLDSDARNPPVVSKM

[5] = AUC in dog at 0.3 mg/kg, po; format: ADME, organism-based, Canis lupus familiaris; design: dose 0.3 mg/kg, route oral; conditions: plasma; how it was run: as §1
[6] = Plasma concentration in dog at 0.3 mg/kg, po after 30 min; format: ADME, organism-based, Canis lupus familiaris; design: dose 0.3 mg/kg, route oral; how it was run: as §1
[7] = molecular target: T2, Bifunctional epoxide hydrolase 2 (Mus musculus, UniProt P34914); test: Inhibition of mouse recombinant soluble Epoxide hydrolase
T2 sequence (P34914 whole entry): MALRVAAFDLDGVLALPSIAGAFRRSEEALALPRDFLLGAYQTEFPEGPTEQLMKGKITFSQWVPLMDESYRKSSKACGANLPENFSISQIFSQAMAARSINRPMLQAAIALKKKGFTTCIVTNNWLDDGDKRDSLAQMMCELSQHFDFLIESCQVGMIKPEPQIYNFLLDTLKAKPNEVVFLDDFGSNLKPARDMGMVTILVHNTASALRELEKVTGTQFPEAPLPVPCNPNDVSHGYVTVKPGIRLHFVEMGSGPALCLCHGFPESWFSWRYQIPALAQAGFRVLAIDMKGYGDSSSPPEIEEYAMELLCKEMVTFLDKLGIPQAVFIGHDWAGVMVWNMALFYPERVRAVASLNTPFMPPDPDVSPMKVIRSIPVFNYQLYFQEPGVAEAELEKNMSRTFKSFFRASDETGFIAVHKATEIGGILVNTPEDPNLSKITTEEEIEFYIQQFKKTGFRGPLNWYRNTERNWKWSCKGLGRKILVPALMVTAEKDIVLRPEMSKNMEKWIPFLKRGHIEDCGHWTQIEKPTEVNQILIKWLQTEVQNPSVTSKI

[8] = Plasma concentration in dog at 0.3 mg/kg, po after 300 min; format: ADME, organism-based, Canis lupus familiaris; design: dose 0.3 mg/kg, route oral; how it was run: as §1
[9] = Plasma concentration in dog at 0.3 mg/kg, po after 180 min; format: ADME, organism-based, Canis lupus familiaris; design: dose 0.3 mg/kg, route oral; how it was run: as §1
[10] = Plasma concentration in dog at 0.3 mg/kg, po after 240 min; format: ADME, organism-based, Canis lupus familiaris; design: dose 0.3 mg/kg, route oral; how it was run: as §1
[11] = Plasma concentration in dog at 0.3 mg/kg, po after 480 min; format: ADME, organism-based, Canis lupus familiaris; design: dose 0.3 mg/kg, route oral; how it was run: as §1
[12] = Plasma concentration in dog at 0.3 mg/kg, po after 120 min; format: ADME, organism-based, Canis lupus familiaris; design: dose 0.3 mg/kg, route oral; how it was run: as §1
[13] = Plasma concentration in dog at 0.3 mg/kg, po after 360 min; format: ADME, organism-based, Canis lupus familiaris; design: dose 0.3 mg/kg, route oral; how it was run: as §1

Compound	solubility [2]	pIC50 [7]	pIC50 [4]	further results
O=C(CCCCCNC(=O)NC12CC3CC(CC(C3)C1)C2)N[C@@H](Cc1ccccc1)C(=O)N[C@@H](Cc1c[nH]c2ccccc12)C(=O)O	> 500 µM	–	–	concentration at 1 h [1]: 0.33 nM; concentration at 0.25 h [3]: 0.62 nM; pKi [4]: 7.82; AUC [5]: < 1.67 nM·h; concentration at 0.5 h [6]: 0.82 nM
O=C(CCCNC(=O)NC1CCCCC1)N[C@@H](Cc1ccccc1)C(=O)O	> 500 µM	5.80	4.68	–
O=C(O)CCCCCCCCCCCNC(=O)NC12CC3CC(CC(C3)C1)C2	–	–	–	concentration at 5 h [8]: 1.61 nM; concentration at 3 h [9]: 13.4 nM; concentration at 4 h [10]: 6.12 nM; concentration at 1 h [1]: 30.7 nM; concentration at 8 h [11]: 0.86 nM; concentration at 2 h [12]: 26.3 nM; concentration at 0.25 h [3]: 6.97 nM; concentration at 6 h [13]: 1.17 nM; concentration at 0.5 h [6]: 20.4 nM
O=C(O)CC[C@H](NC(=O)CNC(=O)NC1CCCCC1)C(=O)O	> 500 µM	< 4.00	< 4.00	–
O=C(CNC(=O)NC1CCCCC1)N[C@@H](Cc1cnc[nH]1)C(=O)O	> 500 µM	4.44	< 4.00	–
NC(N)=NCCC[C@H](NC(=O)CCCCCNC(=O)NC1CCCCC1)C(=O)O	> 500 µM	6.64	< 4.00	–
O=C(CNC(=O)NC1CCCCC1)N[C@@H](Cc1ccccc1)C(=O)O	> 500 µM	4.74	< 4.00	–
N=C(N)NCCC[C@H](NC(=O)CCCNC(=O)NC1CCCCC1)C(=O)O	> 500 µM	6.00	4.60	–
O=C(CCCNC(=O)NC1CCCCC1)N[C@@H](Cc1cnc[nH]1)C(=O)O	> 500 µM	7.30	4.52	–
O=C(O)CC[C@H](NC(=O)CCCCCNC(=O)NC1CCCCC1)C(=O)O	> 500 µM	4.29	< 4.00	–
O=C(CCCCCNC(=O)NC1CCCCC1)N[C@@H](Cc1cnc[nH]1)C(=O)O	> 500 µM	7.22	< 4.00	–
